A selection: hits, their analogues and other compounds. The true share with any hit is near 3.6%.
AHR act = activates the human aryl hydrocarbon receptor; 320,000 tested, 2.5% active; P35869; AID 2796; AHR-responsive luciferase reporter cells, luminescence; activation, % at 5 µM; in the data active = activation above about 47%
PolyA inh = blocks polyadenylation in yeast reporter cells; S. cerevisiae SKY197-pL101 polyadenylation reporter, beta-gal luminescence; efflux-impaired pdr1/pdr3 knockout yeast; score 100 = 6 SD above DMSO; activity score, % at 12 µM; 300,000 tested, 0.02% active; AID 1875;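 active = lowest replicate activity score at least 50, where 100 means six control SD above control mean; inconclusive = lowest score under 50 but half or more replicates reach 50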;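 also: yeast exposed to compound for 9 h at 30 °C; higher score means more reporter readthrough which indicates perturbed polyadenylation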
HSF1 inhib = HSF1 inhibition | NIH3T3-HGL HSE-luciferase, MG132-induced, luminescence 8 h; active compounds read low | activity change, negative = inhibition, % at 7.5 µM (by protocol) | 300,000 tested, 0.77% active;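 active = more than half of replicate wells show activity change below -50%, luminescence cut by over half; inconclusive = some wells, but at most half, below -50%; inactive = no replicate well below -50%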;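 also: luciferase reports HSF-1 transcriptional activity via heat shock element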
STAT3 activator = increases IL-6 driven STAT3 reporter signal; AID 871; 190,000 tested, 0.91% active; activation (% of control), % at 5.6 µM; U3A cells, IL-6 STAT3-luciferase reporter, luminescence; 100% = signal with IL-6 EC80 alone;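 active = activation above the screen-wide mean of compound activation plus 3 SD, cut at about 130% in these data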
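Detection: reporter luminescence signal / Assay system: STAT1-lacking human U3A cells, STAT3 luciferase reporter / Incubation: compound pre-incubation 1 h before IL-6, then 6 h stimulation at 37 °C / Control set: IL-6-only high control / Read-out: % activation relative to IL-6 control / Probe or stimulus: Interleukin-6, 33 ng/mL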
Hsp70 activator = Hsp70 transcriptional activation, primary screen | HeLa Hsp70 promoter luciferase reporter, luminescence; scaled: vehicle 0, proteasome-inhibitor control 100% | activation, % at 10 µM | 200,000 tested, 0.04% active;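 active = activation above the mean across all tested compounds plus 3 SD, cutoff set per campaign, cut at about 5.5% in these data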
PERK inh = inhibitors of human PERK kinase | Q9NZJ5 | CHO PERK-DD fusion, SEAP luminescence translation reporter | inhibition, % at 5.6 µM | 220,000 tested, 0.17% active | AID 1416;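 active = inhibition above the mean inhibition of all tested compounds plus 3 SD, set separately per screening campaign, cut at about 2.9% in these data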;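 also: PERK kinase domain activated by AP20187 dimerizer at 100 nM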
Target sequence (Q9NZJ5 whole entry, looked up, the tested form may be a part): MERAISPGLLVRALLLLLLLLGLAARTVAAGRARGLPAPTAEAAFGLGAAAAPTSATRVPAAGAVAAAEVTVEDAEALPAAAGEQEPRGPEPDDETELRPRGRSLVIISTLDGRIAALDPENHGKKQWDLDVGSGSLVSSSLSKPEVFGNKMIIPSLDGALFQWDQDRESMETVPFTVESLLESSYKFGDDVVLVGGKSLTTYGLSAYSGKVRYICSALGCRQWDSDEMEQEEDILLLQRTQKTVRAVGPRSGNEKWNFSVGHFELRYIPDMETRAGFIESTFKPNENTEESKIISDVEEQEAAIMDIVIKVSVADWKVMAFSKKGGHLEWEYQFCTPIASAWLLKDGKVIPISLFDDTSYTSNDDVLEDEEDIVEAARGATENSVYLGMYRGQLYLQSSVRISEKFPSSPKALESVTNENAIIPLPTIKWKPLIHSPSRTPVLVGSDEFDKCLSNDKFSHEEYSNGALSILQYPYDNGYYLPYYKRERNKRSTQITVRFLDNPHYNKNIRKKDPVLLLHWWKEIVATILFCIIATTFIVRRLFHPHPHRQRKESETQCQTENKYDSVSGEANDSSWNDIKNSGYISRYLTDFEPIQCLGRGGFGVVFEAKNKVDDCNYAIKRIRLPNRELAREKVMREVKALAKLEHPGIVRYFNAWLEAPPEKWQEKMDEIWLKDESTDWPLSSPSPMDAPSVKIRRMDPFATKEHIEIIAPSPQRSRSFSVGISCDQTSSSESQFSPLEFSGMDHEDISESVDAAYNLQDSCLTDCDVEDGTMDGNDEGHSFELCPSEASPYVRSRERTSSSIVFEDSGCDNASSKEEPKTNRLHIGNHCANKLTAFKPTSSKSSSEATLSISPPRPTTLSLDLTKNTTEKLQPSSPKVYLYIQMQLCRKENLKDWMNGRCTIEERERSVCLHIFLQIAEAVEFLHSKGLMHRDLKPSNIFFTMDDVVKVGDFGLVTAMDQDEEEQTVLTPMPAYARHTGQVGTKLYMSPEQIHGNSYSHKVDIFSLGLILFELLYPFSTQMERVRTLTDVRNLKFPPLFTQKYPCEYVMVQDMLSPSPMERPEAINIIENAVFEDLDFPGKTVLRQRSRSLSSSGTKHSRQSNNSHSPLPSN
AHR act cf = human AHR activation, confirmation; shares compounds with AHR act; human cells, AHR-responsive luciferase reporter, luminescence; activation, % at 9 µM; 2,300 tested, 87% active; in the data active = activation above about 49%;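 also: HepG2 hepatoma cells carrying a DRE-driven firefly luciferase reporter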
PXR act counter = activates human PXR in AHR activator counter-screen; 2,300 tested, 88% active; shares compounds with AHR act; activation, % at 11.6 µM; AID 434939; cell-based PXR reporter, luciferase luminescence; in the data active = activation above about 11%;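 also: human hepatoma DPX-2 cells expressing full-length human PXR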
Of the large screens only hits and unclear results are named; the others gave an inactive call (follow-up assays come after a bar, where shown).

CCCCNC(=O)CC1Nc2ccccc2NC1=O (stereo unspecified)	AHR act 86 | AHR act cf 52 | PXR act counter 58
Cn1c(-c2ccccc2Br)n[nH]c1=S	none
COc1cc(OC)cc(C(=O)N=c2sc3ccccc3n2C)c1	none
Cc1ccc(/C=C/C(=O)c2ccccc(=O)c2O)c(C)c1	AHR act 94 | AHR act cf inactive | PXR act counter 17
CCC1Nc2ncnc(N3CCN(c4ccccc4)CC3)c2N(Cc2ccc(Br)cc2)C1=O (stereo unspecified)	none (no result: STAT3 activator, Hsp70 activator, PERK inh)
CCCOc1ccc(N2C(=O)CC(NCc3cccs3)C2=O)cc1 (stereo unspecified)	none
COc1ccc(-c2nc3n(c2C)Cc2ccccc2-3)cc1	AHR act 80 (no result: STAT3 activator, Hsp70 activator) | AHR act cf 149 | PXR act counter 17
C=Cc1ccc(Cn2c(=O)n(C)c(=O)c3sccc32)cc1	none (no result: STAT3 activator, Hsp70 activator, PERK inh)
S=C(NCC1CC1)N/N=C/c1ccccc1Cl	none (no result: STAT3 activator, Hsp70 activator)
COc1ccccc1-c1nc(-c2ccc(Br)o2)no1	AHR act 91, STAT3 activator 159 | AHR act cf 131 | PXR act counter 58
Cc1ccc(NC(=S)Nc2cccc3ccccc23)cc1F	AHR act 84, HSF1 inhib -55 (no result: STAT3 activator, Hsp70 activator, PERK inh) | AHR act cf 75 | PXR act counter 112
COc1cccc(C(=O)Nc2ccc3c(c2)OCO3)c1OC	AHR act 103 (no result: STAT3 activator, Hsp70 activator, PERK inh) | AHR act cf 54 | PXR act counter 70
S=C(N/N=C/c1ccccc1Cl)Nc1cccc(Cl)c1Cl	AHR act 118 (no result: STAT3 activator, Hsp70 activator) | AHR act cf 103 | PXR act counter 30
COCc1cc(C)nc(OCC(=O)N/N=C/c2ccc(O)cc2)c1C#N	none
COC(=O)CCC(=O)N1CCCC(N2CCN(c3cccc(C(F)(F)F)c3)CC2)C1 (stereo unspecified)	none (no result: STAT3 activator, Hsp70 activator, PERK inh)
Cc1cccc(-c2noc(C(C)NC(=O)c3ccco3)n2)c1 (stereo unspecified)	none (no result: STAT3 activator, Hsp70 activator, PERK inh)
COc1ccc(Cl)cc1N1C(=O)CC(Sc2ccccc2N)C1=O (stereo unspecified)	none (no result: STAT3 activator, Hsp70 activator)
C1N2CN3CN1CN(C2)C3	none (no result: PolyA inh, HSF1 inhib, STAT3 activator, Hsp70 activator, PERK inh)
C=CCSc1nnc(CNS(=O)(=O)c2ccc(C)cc2)n1C	none (no result: STAT3 activator, Hsp70 activator, PERK inh)
Cc1ccccc1C(=O)Nc1ccc(Br)c(C)n1	AHR act 88 | AHR act cf 130 | PXR act counter 52
COc1cccc(OC)c1C(=O)Nc1ccc2c3c(cccc13)CC2	none
Cn1cccc1C(=O)C(=O)Nc1cccc(Cl)c1Cl	AHR act 92, STAT3 activator 157 | AHR act cf 104 | PXR act counter 10
COc1cccc(Nc2nc(C)cc(C)c2C#N)c1	AHR act 79 (no result: PolyA inh, HSF1 inhib) | AHR act cf 63 | PXR act counter 31
COc1ccc(-c2sc3cc4c(cc3c2C#CC2(O)CCCCC2)OCO4)cc1	AHR act 96.3 (no result: PolyA inh, HSF1 inhib, STAT3 activator, Hsp70 activator, PERK inh) | AHR act cf 81.0 | PXR act counter 62.6
Cc1ccc(NC(=O)c2ccc(Cl)c(NC(=O)c3cccs3)c2)cc1	AHR act 131 (no result: STAT3 activator, Hsp70 activator, PERK inh) | AHR act cf 73 | PXR act counter 41
Cc1nc2ccc(NC(=O)Cc3ccc(Br)cc3)cc2s1	none (no result: STAT3 activator, Hsp70 activator)
COc1ccc(Br)cc1C(=O)Nc1cccc(NC(=O)c2ccco2)c1	AHR act 84 | AHR act cf 98 | PXR act counter 15
C=CCNC(=O)c1cnc(-c2ccccc2)nc1-c1ccccc1	none (no result: STAT3 activator, Hsp70 activator, PERK inh)
O=c1c2ccccc2nc(-c2ccoc2)n1CCc1ccccc1	AHR act 125 | AHR act cf 102 | PXR act counter 41
Cc1ccc(/C=N/NC(=O)c2cccs2)s1	AHR act 130 | AHR act cf inactive | PXR act counter 28
Cn1c(SCC(=O)Nc2ccc(C(N)=O)cc2)nnc1-c1cccs1	none (no result: STAT3 activator, Hsp70 activator, PERK inh)
CC1CCC(NC(=O)c2cccc(S(=O)(=O)NCc3ccccc3)c2)CC1 (stereo unspecified)	none (no result: STAT3 activator, Hsp70 activator, PERK inh)
Cn1ncc(Cl)c1C(=O)Nc1ccncc1	none
Cc1c(NC(=O)COC(=O)C2(c3ccc(F)cc3)CCCC2)c(=O)n(-c2ccccc2)n1C	none
S=C(NCc1ccco1)Nc1ccc(Br)cn1	AHR act 81.2 (no result: STAT3 activator, Hsp70 activator, PERK inh) | AHR act cf 59.3 | PXR act counter 16.5
Cn1ccc2cc(NC(=O)Nc3cccnc3)ccc21	AHR act 88.9 (no result: STAT3 activator, Hsp70 activator, PERK inh) | AHR act cf 55.5 | PXR act counter 21.0
Cn1cc(/C=N\NC(=O)C2COc3ccccc3O2)c2ccccc21 (stereo unspecified)	AHR act 96.8 | AHR act cf 70.8 | PXR act counter 11.7
COc1ccc(C)cc1S(=O)(=O)N1CCC(C(=O)NC2CCCC2)CC1	none (no result: STAT3 activator, Hsp70 activator, PERK inh)
N#CC1=C(N)Oc2n[nH]c(-c3ccncc3)c2C1c1ccsc1 (stereo unspecified)	none
O=C(Nc1ccn(Cc2ccc(Cl)cc2)n1)c1ccccc1	none
CCOc1ccc(NC(=O)c2csc3c2CCCC3)cc1	AHR act 146 | AHR act cf 110 | PXR act counter 45
CC(=O)c1cccc(NC(=S)N2CCc3ccccc32)c1	AHR act 85.8 (no result: STAT3 activator, Hsp70 activator, PERK inh) | AHR act cf 106.9 | PXR act counter 60.5
O=c1c2ccccc2nc2c3ccccc3c(NCc3ccccn3)nn12	AHR act 119 (no result: PolyA inh) | AHR act cf 113 | PXR act counter 128
CCn1c2ccccc2c2cc(NC(=O)CN(C)CC(=O)Nc3ccc(N4CCOCC4)cc3)ccc21	none
Cc1ccc2c(c1)/C(=C/c1ccco1)C(=O)N2	AHR act 115.6 | AHR act cf 99.2 | PXR act counter 22.9
COc1ccc(C2=CC(c3ccco3)n3ncnc3N2)cc1 (stereo unspecified)	none (no result: AHR act, PolyA inh, HSF1 inhib)
O=C(CSc1nnc(SCC(=O)NCc2ccc3c(c2)OCO3)s1)NCc1ccc2c(c1)OCO2	none (no result: AHR act, PolyA inh, HSF1 inhib)
O=C(NCCc1ccccc1)c1n[nH]c2ccccc12	AHR act 101.2 | AHR act cf 103.1 | PXR act counter 71.2
Cc1ccc(-c2nc3cc(C)ccc3o2)cc1	none
Cc1nn(CC(=O)N(C)c2c(N)n(Cc3ccccc3)c(=O)[nH]c2=O)c(C)c1[N+](=O)[O-]	none (no result: PolyA inh, HSF1 inhib, STAT3 activator, Hsp70 activator, PERK inh)
CC1Cc2ccccc2C(CCc2ccccc2)=N1 (stereo unspecified)	none (no result: STAT3 activator, Hsp70 activator, PERK inh)
Cc1nnsc1C(=O)N1CCCC(N2CCN(c3ccc(F)cc3)CC2)C1 (stereo unspecified)	none (no result: STAT3 activator, Hsp70 activator, PERK inh)
CN(C)S(=O)(=O)Oc1ccccc1C(=O)Nc1ccc(F)cc1F	AHR act 124.3 | AHR act cf 92.8 | PXR act counter 154.4
Brc1ccc(-c2nc(-c3ccccc3)no2)o1	AHR act 124 | AHR act cf 148 | PXR act counter 19
